In ChEMBL document CHEMBL2331531, “Synthesis and biological evaluation of urea derivatives as highly potent and selective rho kinase inhibitors” (J Med Chem, 2013):

Assays:
[1] = Oral bioavailability in Sprague-Dawley rat at 2 mg/kg by LC-MS/MS analysis; format: ADME, organism-based; details: in vivo
[2] = Cmax in Sprague-Dawley rat at 1 mg/kg, iv by LC-MS/MS analysis; format: ADME, organism-based; design: dose 1 mg/kg, route intravenous; details: in vivo
[3] = (§1) AUC in Sprague-Dawley rat at 1 mg/kg, iv by LC-MS/MS analysis; format: ADME, organism-based, Plasma; design: dose 1 mg/kg, route intravenous; details: Sprague-Dawley, plasma
[4] = Half life in Sprague-Dawley rat at 1 mg/kg, iv by LC-MS/MS analysis; format: ADME, organism-based; design: dose 1 mg/kg, route intravenous; details: in vivo
[5] = Volume of distribution in Sprague-Dawley rat at 1 mg/kg, iv by LC-MS/MS analysis; format: ADME, organism-based; design: dose 1 mg/kg, route intravenous; details: in vivo
[6] = Clearance in Sprague-Dawley rat at 1 mg/kg, iv by LC-MS/MS analysis; format: ADME, organism-based; design: dose 1 mg/kg, route intravenous; details: in vivo
CYP3A4 = CYP3A4 (Homo sapiens, UniProt P08684); assay: Inhibition of CYP3A4 (unknown origin)-mediated midazolam hydroxylation to 1'-Hydroxymidazolam at 10 uM relative to control; format: ADME; details: probe midazolam
Chain of CYP3A4 (P08684 whole entry): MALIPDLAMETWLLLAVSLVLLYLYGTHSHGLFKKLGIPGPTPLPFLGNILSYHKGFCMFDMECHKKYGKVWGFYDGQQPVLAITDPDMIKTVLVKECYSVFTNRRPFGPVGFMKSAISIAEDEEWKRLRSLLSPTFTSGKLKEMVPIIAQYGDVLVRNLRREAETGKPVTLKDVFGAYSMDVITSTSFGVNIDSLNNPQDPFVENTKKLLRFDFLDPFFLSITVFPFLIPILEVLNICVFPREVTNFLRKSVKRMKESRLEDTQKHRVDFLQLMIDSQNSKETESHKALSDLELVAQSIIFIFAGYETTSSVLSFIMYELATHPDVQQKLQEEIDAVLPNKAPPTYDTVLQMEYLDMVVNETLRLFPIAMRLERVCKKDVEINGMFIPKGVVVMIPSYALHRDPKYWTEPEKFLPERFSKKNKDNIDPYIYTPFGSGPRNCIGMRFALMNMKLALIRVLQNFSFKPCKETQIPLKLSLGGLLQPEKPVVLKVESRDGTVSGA

CYP2D6 = CYP2D6 (Homo sapiens, UniProt P10635); assay: Inhibition of CYP2D6 (unknown origin)-mediated bufuralol hydroxylation to 4'-Hydroxybufuralol at 10 uM relative to control; format: ADME; details: probe bufuralol
Chain of CYP2D6 (P10635 whole entry): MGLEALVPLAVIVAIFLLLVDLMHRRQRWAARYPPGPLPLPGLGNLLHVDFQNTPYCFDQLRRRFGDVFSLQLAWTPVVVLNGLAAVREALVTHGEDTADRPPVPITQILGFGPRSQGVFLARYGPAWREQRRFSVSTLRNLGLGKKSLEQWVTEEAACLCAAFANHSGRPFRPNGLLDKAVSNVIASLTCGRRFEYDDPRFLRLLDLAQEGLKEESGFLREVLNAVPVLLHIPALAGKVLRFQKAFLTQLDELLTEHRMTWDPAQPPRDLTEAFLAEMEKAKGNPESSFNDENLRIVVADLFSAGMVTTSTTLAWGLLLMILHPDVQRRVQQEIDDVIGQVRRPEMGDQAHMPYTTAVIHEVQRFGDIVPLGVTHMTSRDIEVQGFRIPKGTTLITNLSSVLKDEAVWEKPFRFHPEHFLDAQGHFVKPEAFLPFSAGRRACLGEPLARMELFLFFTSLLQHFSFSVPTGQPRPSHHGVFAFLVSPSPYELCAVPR

CYP2C9 = CYP2C9 (Homo sapiens, UniProt P11712); assay: Inhibition of CYP2C9 (unknown origin)-mediated tolbutamide hydroxylation to hydroxy tolbutamide at 10 uM relative to control; format: ADME; details: probe tolbutamide
Chain of CYP2C9 (P11712 whole entry): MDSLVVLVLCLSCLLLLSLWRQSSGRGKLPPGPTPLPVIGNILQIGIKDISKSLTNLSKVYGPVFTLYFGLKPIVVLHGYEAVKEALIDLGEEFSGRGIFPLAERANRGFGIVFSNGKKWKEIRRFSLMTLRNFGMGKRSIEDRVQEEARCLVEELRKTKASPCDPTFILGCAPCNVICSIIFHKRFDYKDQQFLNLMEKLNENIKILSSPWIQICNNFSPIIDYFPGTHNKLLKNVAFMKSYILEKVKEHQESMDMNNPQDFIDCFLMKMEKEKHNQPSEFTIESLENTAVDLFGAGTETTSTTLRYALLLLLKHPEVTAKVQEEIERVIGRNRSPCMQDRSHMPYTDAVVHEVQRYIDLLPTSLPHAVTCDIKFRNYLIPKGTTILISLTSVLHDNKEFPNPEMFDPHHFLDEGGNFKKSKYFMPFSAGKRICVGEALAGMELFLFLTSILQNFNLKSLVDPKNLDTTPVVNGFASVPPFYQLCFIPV

CYP1A2 = biological target: T1, CYP1A2 (Homo sapiens, UniProt P05177); assay: Inhibition of CYP1A2 (unknown origin)-mediated phenaceten demethylation to acetaminophen at 10 uM relative to control; format: ADME; details: probe phenacetin (printed: phenaceten)
T1 sequence (P05177 whole entry): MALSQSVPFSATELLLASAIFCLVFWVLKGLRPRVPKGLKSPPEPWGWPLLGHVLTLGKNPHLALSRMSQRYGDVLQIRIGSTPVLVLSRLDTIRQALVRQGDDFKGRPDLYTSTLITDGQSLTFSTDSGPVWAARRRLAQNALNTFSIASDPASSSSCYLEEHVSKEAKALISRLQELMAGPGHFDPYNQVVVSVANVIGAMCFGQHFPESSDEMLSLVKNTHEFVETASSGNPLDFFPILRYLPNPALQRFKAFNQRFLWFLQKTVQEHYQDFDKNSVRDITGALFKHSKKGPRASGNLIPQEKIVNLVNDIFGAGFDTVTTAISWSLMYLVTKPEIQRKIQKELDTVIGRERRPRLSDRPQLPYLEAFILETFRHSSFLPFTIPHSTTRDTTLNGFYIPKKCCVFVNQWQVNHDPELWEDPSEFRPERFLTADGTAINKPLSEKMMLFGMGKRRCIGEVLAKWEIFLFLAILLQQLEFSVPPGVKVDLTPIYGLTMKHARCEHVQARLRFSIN

[7] = biological target: Rho-associated protein kinase 1 (Homo sapiens, UniProt Q13464); assay: Inhibition of ROCK1 (unknown origin) after 4 hrs by HTRF assay
MAP kinase p38 = MAP kinase p38 (Homo sapiens, UniProt O15264+Q15759+Q16539+P53778); assay: Inhibition of p38 (unknown origin) using biotinylated Flag-ATF2 as substrate after 30 mins by HTRF assay; format: protein assay
[8] = biological target: Mitogen-activated protein kinase 10 (Homo sapiens, UniProt P53779); assay: Inhibition of JNK3 alpha1 (unknown origin) using biotinylated Flag-ATF2 as substrate after 15 mins by HTRF assay
Chain of Mitogen-activated protein kinase 10 (P53779 whole entry): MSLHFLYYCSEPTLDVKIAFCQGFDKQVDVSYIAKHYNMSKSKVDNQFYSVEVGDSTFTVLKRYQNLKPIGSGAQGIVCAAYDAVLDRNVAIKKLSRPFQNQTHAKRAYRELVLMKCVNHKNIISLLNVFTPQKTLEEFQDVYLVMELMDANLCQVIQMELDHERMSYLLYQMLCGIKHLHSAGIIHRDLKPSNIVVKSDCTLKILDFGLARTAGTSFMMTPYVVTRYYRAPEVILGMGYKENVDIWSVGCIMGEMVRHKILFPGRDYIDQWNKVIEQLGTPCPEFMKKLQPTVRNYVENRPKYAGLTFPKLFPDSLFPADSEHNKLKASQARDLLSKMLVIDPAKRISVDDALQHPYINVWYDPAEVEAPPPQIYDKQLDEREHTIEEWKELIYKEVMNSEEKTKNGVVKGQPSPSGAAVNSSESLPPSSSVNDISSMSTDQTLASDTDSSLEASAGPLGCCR

[9] = biological target: Serine/threonine-protein kinase MRCK alpha (Homo sapiens, UniProt Q5VT25); assay: Inhibition of MRCKalpha (unknown origin) using LCD-AKRRRRLSSLRA-NH2 as substrate after 75 mins by luminescence assay in presence of [33P]ATP
[10] = Inhibition of PKA (unknown origin) after 70 mins by luminescence assay; design: species or system Homo sapiens
[11] = Half life in human liver microsomes; format: ADME, Microsome
[12] = biological target: Rho-associated protein kinase 2 (Homo sapiens, UniProt O75116); assay: Inhibition of ROCK2 (unknown origin) after 4 hrs by HTRF assay
Chain of Rho-associated protein kinase 2 (O75116 whole entry): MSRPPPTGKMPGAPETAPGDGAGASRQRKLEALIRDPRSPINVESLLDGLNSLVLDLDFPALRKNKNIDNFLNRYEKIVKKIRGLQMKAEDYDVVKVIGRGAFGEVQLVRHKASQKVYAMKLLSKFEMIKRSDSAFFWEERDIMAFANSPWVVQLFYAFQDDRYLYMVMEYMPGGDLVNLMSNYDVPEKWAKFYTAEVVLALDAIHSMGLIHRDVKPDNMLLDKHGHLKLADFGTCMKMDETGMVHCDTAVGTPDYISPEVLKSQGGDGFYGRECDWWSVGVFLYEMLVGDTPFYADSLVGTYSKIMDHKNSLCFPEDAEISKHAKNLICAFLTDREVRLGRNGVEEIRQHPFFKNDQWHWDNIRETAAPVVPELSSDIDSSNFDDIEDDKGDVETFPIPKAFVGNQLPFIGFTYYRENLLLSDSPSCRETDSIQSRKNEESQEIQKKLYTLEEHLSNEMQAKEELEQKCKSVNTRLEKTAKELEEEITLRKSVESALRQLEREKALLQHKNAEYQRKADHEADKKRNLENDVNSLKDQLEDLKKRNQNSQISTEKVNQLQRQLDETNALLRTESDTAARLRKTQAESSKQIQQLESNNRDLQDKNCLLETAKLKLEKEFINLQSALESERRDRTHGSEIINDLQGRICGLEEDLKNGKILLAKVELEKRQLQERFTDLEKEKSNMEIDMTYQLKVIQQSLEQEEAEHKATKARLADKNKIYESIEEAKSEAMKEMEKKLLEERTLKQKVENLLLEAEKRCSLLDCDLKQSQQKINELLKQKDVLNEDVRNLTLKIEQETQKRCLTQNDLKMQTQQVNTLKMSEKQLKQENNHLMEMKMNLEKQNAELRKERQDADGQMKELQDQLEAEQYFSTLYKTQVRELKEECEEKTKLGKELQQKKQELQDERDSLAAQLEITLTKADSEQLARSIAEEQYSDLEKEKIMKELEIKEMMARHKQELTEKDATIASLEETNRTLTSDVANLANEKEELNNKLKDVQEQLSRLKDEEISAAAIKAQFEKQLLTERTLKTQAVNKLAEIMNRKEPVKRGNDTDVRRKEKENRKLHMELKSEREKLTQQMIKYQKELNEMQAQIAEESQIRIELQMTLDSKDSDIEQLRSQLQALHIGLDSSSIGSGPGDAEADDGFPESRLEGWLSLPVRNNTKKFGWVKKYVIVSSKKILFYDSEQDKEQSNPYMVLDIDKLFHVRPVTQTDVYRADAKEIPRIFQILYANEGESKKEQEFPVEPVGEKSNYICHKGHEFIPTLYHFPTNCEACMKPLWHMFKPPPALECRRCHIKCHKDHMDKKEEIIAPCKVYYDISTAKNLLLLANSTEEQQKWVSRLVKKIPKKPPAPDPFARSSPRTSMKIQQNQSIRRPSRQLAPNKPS

[13] = Inhibition of ROCK-mediated myosin light chain bisphosphorylation in rat A7R5 cells after 1 hr by fluorescence assay in presence of L-alpha-lysophosphatidic acid; format: cell-based
Method in brief: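 A7r5 cells in 20% FBS DMEM, plated 5000/well overnight, serum-starved 4 h in 0.05% FBS DMEM; compound 13333 nM to 18 nM final for 1 h, then 10 μM LPA 10 min; fixed, permeabilized, anti-ppMLC plus IR800 secondary; infrared scan, ppMLC signal normalized to TO-PRO-3 nuclear signal. IC50 as mean of two or more experiments.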

Cytochrome P450 3A4 = Cytochrome P450 3A4 (Homo sapiens, UniProt P08684); assay: Inhibition of CYP3A4 (unknown origin)-mediated midazolam hydroxylation to 1'-Hydroxymidazolam; format: ADME
Chain of Cytochrome P450 3A4 (P08684 whole entry): as the sequence (P08684 whole entry) above

Cytochrome P450 2D6 = Cytochrome P450 2D6 (Homo sapiens, UniProt P10635); assay: Inhibition of CYP2D6 (unknown origin)-mediated bufuralol hydroxylation to 4'-Hydroxybufuralol; format: ADME
Chain of Cytochrome P450 2D6 (P10635 whole entry): as the sequence (P10635 whole entry) above

Cytochrome P450 2C9 = Cytochrome P450 2C9 (Homo sapiens, UniProt P11712); assay: Inhibition of CYP2C9 (unknown origin)-mediated tolbutamide hydroxylation to hydroxy tolbutamide; format: ADME
Chain of Cytochrome P450 2C9 (P11712 whole entry): as the sequence (P11712 whole entry) above

Cytochrome P450 1A2 = biological target: T2, Cytochrome P450 1A2 (Homo sapiens, UniProt P05177); assay: Inhibition of CYP1A2 (unknown origin)-mediated phenaceten demethylation to acetaminophen; format: ADME
T2 sequence (P05177 whole entry): T1 sequence (P05177 whole entry)

[14] = Aqueous solubility in potassium phosphate buffer at pH 5.5 after 24 hrs by HPLC analysis; format: physicochemical; details: pH 5.5, 24 h
Rattus norvegicus = assay: as §1; format: ADME, organism-based, Plasma; design: dose 1 mg/kg, route intravenous; details: in vivo

| Structure (SMILES) | bioavailability [1] [%] | Cmax [2] [nM] | AUC [3] [µM·h] | half-life [4] [h] | Vd [5] [L/kg] | clearance [6] [mL/min/kg] | inhibition at 10 µM (CYP3A4) [%] | inhibition at 10 µM (CYP2D6) [%] | inhibition at 10 µM (CYP2C9) [%] | inhibition at 10 µM (CYP1A2) [%] | IC50 [7] [nM] | IC50 (MAP kinase p38) [nM] | IC50 [8] [nM] | IC50 [9] [nM] | IC50 [10] [nM] | half-life [11] [h] | IC50 [12] [nM] | IC50 [13] [nM] | IC50 (Cytochrome P450 3A4) [nM] | IC50 (Cytochrome P450 2D6) [nM] | also measured |
| --- | --- | --- | --- | --- | --- | --- | --- | --- | --- | --- | --- | --- | --- | --- | --- | --- | --- | --- | --- | --- | --- |
| O=C(Nc1ccc(-c2cn[nH]c2)cc1)NC(CCO)c1cccc(F)c1 (stereo not drawn) | 28 | 9200 | 9.5 | 2.1 | 0.7 | 4.9 | 23 | 41 | 71 | -2 | 10 | > 20000 | > 20000 | 6400 | 580 | > 2 | 2 | 32 |  |  |  |
| COc1cccc(CN(C)C(=O)Nc2ccc(-c3cn[nH]c3)cc2)c1 | 48 | 2600 | 5.9 | 1 | 1.1 | 9.4 | 27 | 45 | 96 | 9 | 4 | > 20000 | > 20000 | 1850 | 1810 | 0.383 | 1 |  | > 100000 | > 100000 | IC50 (Cytochrome P450 2C9): 600 nM; IC50 (Cytochrome P450 1A2): > 100000 nM |
| COc1cccc(CN(CCN2CCCC2)C(=O)Nc2ccc(-c3cn[nH]c3)cc2)c1 | 0 | 480 | 0.6 | 1 | 4.4 | 71 | 34 | 88 | 24 | 0 | 13 | > 20000 | > 20000 |  | 541 | 0.417 | 3 | 6 |  |  | solubility [14]: soluble |
| CCN(Cc1cccc(OC)c1)C(=O)Nc1ccc(-c2cn[nH]c2)cc1O[C@H]1CCN(C)C1 | 11 | 1100 | 1.3 | 1 | 2.6 | 30 | 53 | 83 | 65 | 9 | 4 | > 20000 | > 20000 | 1550 | 6700 |  | 1 |  |  |  | solubility [14]: soluble |

The next lines start with results.

| bioavailability [1] [%] | Cmax [2] [nM] | AUC [3] [µM·h] | half-life [4] [h] | Vd [5] [L/kg] | clearance [6] [mL/min/kg] | inhibition at 10 µM (CYP3A4) [%] | inhibition at 10 µM (CYP2D6) [%] | inhibition at 10 µM (CYP2C9) [%] | inhibition at 10 µM (CYP1A2) [%] | IC50 [7] [nM] | IC50 (MAP kinase p38) [nM] | IC50 [8] [nM] | IC50 [9] [nM] | IC50 [10] [nM] | half-life [11] [h] | IC50 [12] [nM] | IC50 [13] [nM] | IC50 (Cytochrome P450 3A4) [nM] | IC50 (Cytochrome P450 2D6) [nM] | Structure (SMILES) | also measured |
| --- | --- | --- | --- | --- | --- | --- | --- | --- | --- | --- | --- | --- | --- | --- | --- | --- | --- | --- | --- | --- | --- |
| 51 | 3800 | 4.2 | 1.6 | 1 | 11.2 | 37 | 38 | 95 | -23 | 6 | > 20000 | > 20000 | 4310 | 2990 | 0.4 | 1 | 19 | 35000 | 40000 | COc1cccc(CN(CCO)C(=O)Nc2ccc(-c3cn[nH]c3)cc2)c1 | IC50 (Cytochrome P450 2C9): 2000 nM; IC50 (Cytochrome P450 1A2): > 100000 nM |
| 10 | 330 | 0.2 | 1 | 14 | 176 | 34 | 85 | 35 | -29 | 6 | > 20000 | > 20000 | 8700 | 456 | 0.567 | 1 | 4 | 80000 | 3000 | COc1cccc(CN(CCN(C)C)C(=O)Nc2ccc(-c3cn[nH]c3)cc2)c1 | solubility [14]: soluble; IC50 (Cytochrome P450 2C9): 30000 nM; IC50 (Cytochrome P450 1A2): > 100000 nM |
| 46 | 1100 |  | 1.9 | 1.9 |  | 15 | 29 | 93 | 9 | 33 |  |  |  | 610 | > 2 | 12 | 59 |  |  | O=C(Nc1ccc(-c2cn[nH]c2)cc1)N(CCO)Cc1ccccc1 | AUC (Rattus norvegicus): 3.6 µM·h |
